Columns and labels:
Assay type in all cases: functional
[1] = organism: Mus musculus
[2] = organism: Cavia porcellus; experiment: (§1) Inhibitory effect on the response of isolated ileum to acetylcholine (anti-ACh activity) in guinea pig was determined
How it was run: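 Ileum contraction to acetylcholine (1.1 × 10^-4 mM), with compound added 2 min before the agonist. Three concentrations per compound, percent inhibition averaged over four experiments. ID50 is derived graphically.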

[3] = system: Mus musculus; experiment: Percent inhibition of the charcoal meal transfer in mice(100 mg/kg) was determined
How it was run: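 Male ddN mice (20–25 g) are fasted 18 h and dosed orally. Charcoal meal (5% charcoal in 10% tragacanth) is given orally 20 min later, and mice are killed after 30 min. Charcoal travel is expressed as % of small-intestine length (pylorus to caecum). The group mean (n=7) is compared with the vehicle group (n=7) as percent change.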

[4] = organism: Cavia porcellus; experiment: as §1; remark: listed apart in the source
How it was run: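 Isolated ileum contracted with acetylcholine (1.1 × 10^-4 mM). Test compound added 2 min before the agonist. Each compound was tested at three concentrations, with percent inhibition of the contraction as the mean of four experiments. ID50, the concentration giving 50% inhibition, was read off by the usual graphic method.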

Compound | Inhibition [1] [%] | also measured
Br.N#C/C(=C\c1ccccc1OCCN1CCCCCC1)c1noc2ccccc12 | 27 | –
Cl.N#C/C(=C\c1ccccc1OCCCCN1CCOCC1)c1noc2ccccc12 | 22 | –
Cl.N#C/C(=C\c1ccccc1OCCCN1CCOCC1)c1noc2ccccc12 | 46 | –
Cl.N#C/C(=C\c1cccc(OCCN2CCOCC2)c1)c1noc2ccccc12 | 32 | –
Cl.N#C/C(=C\c1ccccc1OCCN1CCCC1)c1noc2ccccc12 | 22 | –
CCN(CC)CCOc1ccccc1/C=C(\C#N)c1noc2ccccc12.Cl | 20 | –
Cl.N#C/C(=C\c1ccccc1OCCN1CCOCC1)c1noc2ccc(O)cc12 | 4 | –
Cl.N#C/C(=C\c1ccc(OCCCN2CCCCC2)cc1)c1noc2ccccc12.O | 19 | –
COc1ccc2onc(/C(C#N)=C/c3ccccc3OCCN3CCOCC3)c2c1.Cl | 48 | ID50 [2]: 32 µM
COc1ccc2onc(/C(C#N)=C/c3ccccc3OCCN3CCCC3)c2c1.Cl.O | 33 | –
COc1ccc2onc(/C(C#N)=C/c3ccccc3OCCN3CCCCC3)c2c1.Cl.O | – | ID50 [2]: 25 µM; Inhibition [3]: 51%
Cl.N#C/C(=C\c1ccccc1OCCN1CCCCC1)c1noc2ccc(O)cc12 | 39 | –
CCN(CC)CCOc1ccccc1/C=C(\C#N)c1noc2ccc(O)cc12.Cl | 14 | –
Cl.N#C/C(=C\c1ccccc1OCCCN1CCCCCC1)c1noc2ccccc12 | 21 | –
CN(C)CCCOc1ccccc1/C=C(\C#N)c1noc2ccccc12.Cl | 9 | –
CN(C)CCOc1ccccc1/C=C(\C#N)c1noc2ccccc12.Cl.O | 37 | ID50 [2]: 16 µM
Cl.N#C/C(=C\c1ccccc1OCCN1CCCCC1)c1noc2ccccc12.O | 45 | ID50 [2]: 8.7 µM
Cl.N#C/C(=C\c1ccccc1OCCN1CCOCC1)c1noc2ccccc12.O | 55 | ID50 [2]: 22 µM
Cl.N#C/C(=C\c1ccccc1OCCN1CCOCC1)c1noc2ccc(Cl)cc12.O | 11 | –
Cl.N#C/C(=C\c1ccccc1OCCN1CCCCC1)c1noc2ccc(Cl)cc12.O | 37 | –
Cl.N#C/C(=C\c1ccccc1OCCN1CCCC1)c1noc2ccc(Cl)cc12 | 19 | –
CN(C)CCOc1ccccc1/C=C(\C#N)c1noc2ccc(Cl)cc12.Cl | 11 | –
C[N+]1(CCOc2ccccc2/C=C(\C#N)c2noc3ccccc23)CCOCC1.[I-] | 12 | –
CN1[C@@H]2CC[C@H]1C[C@@H](OC(=O)C(CO)c1ccccc1)C2.O=S(=O)(O)O (stereo not given in full) [ATROPINE SULFATE] | 27 | ID50 [2]: 0.0072 µM
CCCC[N+]1(C)[C@@H]2C[C@@H](OC(=O)[C@H](CO)c3ccccc3)C[C@H]1[C@@H]1O[C@@H]12.[Br-] (stereo not given in full) [BUTYLSCOPOLAMINE BROMIDE] | 19 | ID50 [2]: 0.075 µM
CN1CC[C@]23c4c5ccc(O)c4O[C@H]2[C@@H](O)C=C[C@H]3[C@H]1C5.Cl [MORPHINE HYDROCHLORIDE] | 64 | ID50 [4]: 5.3 µM
COc1ccc(Cc2nccc3cc(OC)c(OC)cc23)cc1OC.Cl [PAPAVERINE HYDROCHLORIDE] | 1 | –
